The values below come from article PMC3954597 (Biochemistry, 2014).

Like-named read-outs stand apart in the source and are kept apart here. Square brackets hold non-standard residues; d marks the D form. pY = N[C@@H](Cc1ccc(OP(=O)(O)O)cc1)C(=O)O

The target of one experiment is T1, R24M PTP1B (Homo sapiens, UniProt P18031, R24M).
T1 sequence (P18031 1-321 R24M): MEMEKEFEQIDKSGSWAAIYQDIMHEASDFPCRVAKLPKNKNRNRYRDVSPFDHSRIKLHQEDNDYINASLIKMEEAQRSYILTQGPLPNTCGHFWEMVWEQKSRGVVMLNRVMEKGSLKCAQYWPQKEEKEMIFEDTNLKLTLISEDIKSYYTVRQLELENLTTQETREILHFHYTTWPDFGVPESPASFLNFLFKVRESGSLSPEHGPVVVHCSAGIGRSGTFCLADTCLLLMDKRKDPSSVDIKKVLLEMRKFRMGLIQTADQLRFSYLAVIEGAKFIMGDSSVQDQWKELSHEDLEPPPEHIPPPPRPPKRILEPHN
The experiment is described as follows: PTP assay, R24M PTP1B. The experiment is classed as biochemical. The essentials:
(§1)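 E. coli-expressed catalytic domains were used: wild-type, R24M or R47E PTP1B (aa 1–321), and SHP-1 (aa 205–595). Reactions started with PTP (0.5–20000 nM final) and dephosphorylation was monitored continuously at 282 nm. kcat, KM and kcat/KM came from initial-rate fits (Michaelis–Menten, or V = kcat[E][S]/KM when KM >> [S]) or from fits of progress curves.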

For a further experiment, the target named is T2, PTP1B (Homo sapiens, UniProt P18031).
T2 sequence (P18031 1-321): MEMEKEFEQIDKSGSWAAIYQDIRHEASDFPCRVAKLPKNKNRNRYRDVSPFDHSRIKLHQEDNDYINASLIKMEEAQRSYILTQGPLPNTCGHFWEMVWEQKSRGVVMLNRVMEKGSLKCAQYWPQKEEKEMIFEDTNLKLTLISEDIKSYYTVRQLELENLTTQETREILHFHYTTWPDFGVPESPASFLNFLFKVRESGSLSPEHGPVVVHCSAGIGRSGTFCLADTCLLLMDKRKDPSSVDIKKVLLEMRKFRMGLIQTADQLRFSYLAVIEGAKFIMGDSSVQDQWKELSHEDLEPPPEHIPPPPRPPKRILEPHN
In words: PTP assay, wild-type PTP1B. In kind it is biochemical. The settings on record: WT PTP1B aa 1–321; pH 7.4. An outline of the steps:
as §1

For another experiment, the target named is T3, PTPD1 (Homo sapiens, UniProt Q16825).
T3 sequence (Q16825 875-1174): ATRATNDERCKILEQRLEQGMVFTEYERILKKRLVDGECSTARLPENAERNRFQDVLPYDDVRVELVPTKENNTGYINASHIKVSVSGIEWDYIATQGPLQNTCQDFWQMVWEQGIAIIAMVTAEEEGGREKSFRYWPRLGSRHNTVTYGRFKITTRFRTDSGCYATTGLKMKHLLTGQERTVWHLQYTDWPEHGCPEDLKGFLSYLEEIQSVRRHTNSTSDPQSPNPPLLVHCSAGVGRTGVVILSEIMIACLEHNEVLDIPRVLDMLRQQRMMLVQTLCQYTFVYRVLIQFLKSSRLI
In words: Pre-steady-state. The settings on record: 25 °C; initial phase not resolved, too fast for the instrument. The experiment is classed as biochemical.

Another experiment deals with T4, R47E PTP1B (Homo sapiens, UniProt P18031, R47E).
T4 sequence (P18031 1-321 R47E): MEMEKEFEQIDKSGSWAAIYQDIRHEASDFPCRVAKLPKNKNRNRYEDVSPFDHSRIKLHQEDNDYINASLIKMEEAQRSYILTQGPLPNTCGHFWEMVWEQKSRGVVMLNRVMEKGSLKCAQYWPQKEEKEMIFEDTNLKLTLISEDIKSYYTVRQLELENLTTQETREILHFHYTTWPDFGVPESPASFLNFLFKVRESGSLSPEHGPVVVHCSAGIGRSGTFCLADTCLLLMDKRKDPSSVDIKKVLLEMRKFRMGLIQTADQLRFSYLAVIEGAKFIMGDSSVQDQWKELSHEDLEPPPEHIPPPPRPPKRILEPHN
In words: PTP assay, R47E PTP1B. In kind it is biochemical. An outline of the steps: as §1

Experiment [1] deals with T5, PTP-PEST catalytic domain (aa 5-300), GST fusion (human) (UniProt Q05209).
T5 sequence: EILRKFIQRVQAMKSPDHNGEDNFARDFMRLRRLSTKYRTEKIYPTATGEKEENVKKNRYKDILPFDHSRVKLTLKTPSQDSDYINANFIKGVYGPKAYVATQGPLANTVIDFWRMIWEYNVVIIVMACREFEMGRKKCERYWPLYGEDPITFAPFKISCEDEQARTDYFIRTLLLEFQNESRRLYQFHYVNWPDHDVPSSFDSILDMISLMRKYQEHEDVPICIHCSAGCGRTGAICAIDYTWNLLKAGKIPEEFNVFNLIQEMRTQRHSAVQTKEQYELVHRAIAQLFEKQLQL

In experiment [2] the target is T6, HePTP (aa 22-335), GST fusion (human) (UniProt P35236).
T6 sequence: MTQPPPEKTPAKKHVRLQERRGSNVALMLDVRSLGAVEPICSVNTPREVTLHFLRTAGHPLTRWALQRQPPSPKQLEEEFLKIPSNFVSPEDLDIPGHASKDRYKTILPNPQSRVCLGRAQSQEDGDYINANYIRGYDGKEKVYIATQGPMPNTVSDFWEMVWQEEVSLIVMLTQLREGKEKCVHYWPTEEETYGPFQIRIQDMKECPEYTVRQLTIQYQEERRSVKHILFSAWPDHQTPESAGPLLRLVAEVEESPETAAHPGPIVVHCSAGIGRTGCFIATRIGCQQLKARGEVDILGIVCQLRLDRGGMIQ

The target in experiment [3] is T7, wild-type PTP1B catalytic domain (amino acids 1-321) (human) (UniProt P18031).
T7 sequence: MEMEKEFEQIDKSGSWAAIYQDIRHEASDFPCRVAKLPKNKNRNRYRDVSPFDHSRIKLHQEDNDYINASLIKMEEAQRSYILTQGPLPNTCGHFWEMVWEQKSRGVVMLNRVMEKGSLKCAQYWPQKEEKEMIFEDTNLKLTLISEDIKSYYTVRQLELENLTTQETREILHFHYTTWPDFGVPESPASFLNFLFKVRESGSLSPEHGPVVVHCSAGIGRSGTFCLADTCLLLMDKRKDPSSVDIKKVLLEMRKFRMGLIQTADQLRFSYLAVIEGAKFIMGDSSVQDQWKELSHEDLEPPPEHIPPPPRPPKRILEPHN

Experiment [4] concerns the target T8, R24M PTP1B catalytic domain (amino acids 1-321) (human) (UniProt P18031).
T8 sequence: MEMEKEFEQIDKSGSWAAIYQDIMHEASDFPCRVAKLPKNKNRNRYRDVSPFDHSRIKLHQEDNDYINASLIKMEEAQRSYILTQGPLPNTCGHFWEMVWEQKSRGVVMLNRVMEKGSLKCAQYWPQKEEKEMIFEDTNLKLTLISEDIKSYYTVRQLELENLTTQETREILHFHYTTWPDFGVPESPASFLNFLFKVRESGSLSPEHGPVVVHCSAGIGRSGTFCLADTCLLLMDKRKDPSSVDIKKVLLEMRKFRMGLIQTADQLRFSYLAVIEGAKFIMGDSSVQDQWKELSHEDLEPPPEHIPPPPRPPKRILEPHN

For experiment [5], the target named is T7, wild-type PTP1B catalytic domain (amino acids 1-321) (human). The source holds these as a separate data set.
Experiment [6] has as its target T9, R47E PTP1B catalytic domain (amino acids 1-321) (human) (UniProt P18031).
T9 sequence: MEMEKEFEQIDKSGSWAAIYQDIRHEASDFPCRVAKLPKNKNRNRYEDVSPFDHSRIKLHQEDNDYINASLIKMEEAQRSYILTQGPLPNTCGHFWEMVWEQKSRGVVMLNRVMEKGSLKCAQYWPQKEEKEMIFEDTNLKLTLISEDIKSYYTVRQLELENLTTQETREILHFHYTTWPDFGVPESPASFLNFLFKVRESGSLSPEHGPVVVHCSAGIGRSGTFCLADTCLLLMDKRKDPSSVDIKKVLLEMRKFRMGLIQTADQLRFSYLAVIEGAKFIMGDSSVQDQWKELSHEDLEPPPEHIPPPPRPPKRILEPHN

One may read the Km as the concentration of substrate that gives half-maximal velocity. As a reminder, the kcat is the maximal rate divided by the concentration of active sites. Turning to `O=[N+]([O-])c1ccc(OP(=O)(O)O)cc1` [pNPP, p-nitrophenyl phosphate, reference compound], the Km turned out to be 3 ± 0.1 µM at R24M PTP1B (R24M PTP1B aa 1–321, pH 7.4) and 2800 ± 300 µM at R47E PTP1B (R47E PTP1B aa 1–321, pH 7.4). The kcat at R24M PTP1B (R24M PTP1B aa 1–321, pH 7.4) was found to be 17 ± 1 s⁻¹; on R47E PTP1B (R47E PTP1B aa 1–321, pH 7.4), 16 ± 1 s⁻¹. Besides, the “kcat/KM x 10^7” value on R24M PTP1B (R24M PTP1B aa 1–321, pH 7.4) is listed as 0.00057 x 10^7 M^−1 s^−1; at PTP1B, 0.00069 x 10^7 M^−1 s^−1; on R47E PTP1B (R47E PTP1B aa 1–321, pH 7.4) it was 0.00057 x 10^7 M^−1 s^−1. At R24M PTP1B (ratio of kcat/KM, WT over R24M PTP1B (fold reduction by the mutation)), the WT/R24M is listed as 1.2. The “k of initial phase” value at PTPD1 was greater than 100 s⁻¹. Further, on R47E PTP1B (ratio of kcat/KM, WT over R47E PTP1B (fold decrease by the mutation)), the WT/R47E worked out at 1.2.

B1: Ac-YDEDFpYDYEF-NH2 (acidic) (peptide)
peptide: Ac-YDEDF[pY]DYEF-NH2
SMILES: CC(=O)N[C@@H](Cc1ccc(O)cc1)C(=O)N[C@@H](CC(=O)O)C(=O)N[C@@H](CCC(=O)O)C(=O)N[C@@H](CC(=O)O)C(=O)N[C@@H](Cc1ccccc1)C(=O)N[C@@H](Cc1ccc(OP(=O)(O)O)cc1)C(=O)N[C@@H](CC(=O)O)C(=O)N[C@@H](Cc1ccc(O)cc1)C(=O)N[C@@H](CCC(=O)O)C(=O)N[C@@H](Cc1ccccc1)C(N)=O
Consider B1, for which the KM, steady-state dephosphorylation of the pY peptide in [1] was 2.2 µM; in [2] it was 280 µM.

B2: Ac-ASSDEpYAA-NH2 (peptide)
peptide: Ac-ASSDE[pY]AA-NH2
SMILES: CC(=O)N[C@@H](C)C(=O)N[C@@H](CO)C(=O)N[C@@H](CO)C(=O)N[C@@H](CC(=O)O)C(=O)N[C@@H](CCC(=O)O)C(=O)N[C@@H](Cc1ccc(OP(=O)(O)O)cc1)C(=O)N[C@@H](C)C(=O)N[C@@H](C)C(N)=O
Take B2: the KM, steady-state dephosphorylation of the pY peptide in experiment [3] amounted to 1.9 µM; in [4] it was 3.8 µM; in [5], 1.8 µM; in [6] it was 32 µM.
